Here are results for five compounds from paper PMC6369923 (Journal of immunology (Baltimore, Md. : 1950), 2019).

Ends that are not written are not given here. Where only a bound is given, the exact number is not on record here.

Series [1] relates to MRGPRX4 (HTLA-MRGPRX4 cells). Put plainly: Ca2+ mobilization in HTLA-MRGPRX4 cells. The class given is cell-based. The conditions noted are these: nateglinide 30 μM, AG-30/5C 10 μM, compound 48/80 30 μg/mL; FLIPR-Tetra; representative traces. The method, boiled down:
(§1)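 HTLA cells (HEK-293T stably expressing β-arrestin2-TEV) were stably transfected with the MRGPRX2-Tango or MRGPRX4-Tango plasmid, and a single-cell-derived clone was checked for receptor expression by anti-FLAG flow cytometry. Cells were plated at 10^4 per well on collagen and grown 24 h at 37°C, then loaded with Calcium 6 dye for 2 h at 37°C. After 1 h equilibration at room temperature, test compound was added and fluorescence imaged every 1 s for 5 min on FLIPR-Tetra.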
Background: A change in cytosolic calcium serves as a functional read-out for many receptors and channels.

For series [2], the system named is MRGPRX4 (HTLA-MRGPRX4 cells). Nature of the series: Tango assay. The class given is cell-based. As to conditions: nateglinide 30 μM, 16 h, 37°C, three experiments. The method, boiled down: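 Tango line from HTLA cells (HEK-293T with β-arrestin2-TEV) stably transfected with MRGPRX4-Tango, single-cell cloned, surface FLAG confirmed by flow. Cells plated at 50,000/well on poly-L-lysine in triplicate, antibiotic-free medium, 6 h at 37°C, then agonist 16 h at 37°C; Bright-Glo luminescence. Ca2+ traces: Calcium 6 loading 2 h 37°C, 1 h room-temperature equilibration, FLIPR imaging every 1 s over 5 min.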

The subject of series [3] is MRGPRX2 (HTLA-MRGPRX2 cells). The conditions noted are these: cited from earlier work.
For series [4], the system named is MRGPRX2 (RBL-2H3 cells stably expressing MRGPRX2). Nature of the series: RBL-MRGPRX2 degranulation. The class given is cell-based. The method, boiled down:
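RBL-2H3 cells stably expressing MRGPRX2 were kept in 1 mg/mL G418. Cells were seeded at 5 × 10^4 per well and cultured overnight with or without pertussis toxin (100 ng/mL, 16 h), then washed twice into HEPES buffer with 0.1% BSA. Optional resveratrol was 100 μM for 5 min. Cells were stimulated with test compound for 30 min at 37°C, and β-hexosaminidase release was measured with 1 mM PNAG (1 h, 37°C) at A405 as percent of total.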

The test system of series [5] is LAD2 cells (human MC line, endogenously expressing MRGPRX2). Nature of the series: LAD2 degranulation. The conditions noted are these: resveratrol 100 μM, 5 min, 30 min. The format is cell-based. The method, boiled down: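 LAD2 cells were grown in StemPro-34 with rhSCF (100 ng/mL), washed, and seeded at 10^4 per well in HEPES buffer with 0.1% BSA. Where used, resveratrol pretreatment was 100 μM for 5 min, followed by stimulation with test compound for 30 min at 37°C. Supernatant or Triton X-100 lysate of unstimulated cells (total) was incubated with 1 mM PNAG for 1 h at 37°C, stopped with carbonate buffer, and read at A405. Result is percent β-hexosaminidase release; three experiments.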

For series [6], the system named is IgE-mediated MC degranulation. The conditions noted are these: cited from earlier work.
The test system of series [7] is MRGPRX2 (HTLA-MRGPRX2 cells). Nature of the series: Tango assay. The format is cell-based. As to conditions: resveratrol 100 μM, 5 min. The method, boiled down:
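HTLA cells (HEK-293T expressing β-arrestin2-TEV) stably transfected with MRGPRX2-Tango; single-cell clone, surface FLAG checked by flow. 50,000 cells/well on poly-L-lysine, triplicate, antibiotic-free medium, 6 h at 37°C; resveratrol 100 μM 5 min where used, then agonist 16 h at 37°C; Bright-Glo luminescence. Ca2+: Calcium 6 dye 2 h 37°C, 1 h room temperature, FLIPR read every 1 s for 5 min. Mean ± SEM, three experiments.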

Series [8] deals with MRGPRX2 (HTLA-MRGPRX2 cells). Nature of the series: Ca2+ mobilization in HTLA-MRGPRX2 cells. The format is cell-based. The conditions noted are these: compound 48/80 30 μg/mL, AG-30/5C 10 μM, Icatibant 30 μg/mL; FLIPR-Tetra; representative traces. The method, boiled down:
as §1

In series [9] the test system is MRGPRX2 (RBL-MRGPRX2 cells). Nature of the series: Ca2+ mobilization in RBL-MRGPRX2 cells. The format is cell-based. As to conditions: PTx 100 ng/mL, 16 h, Indo-1, agonist compound 48/80 1 μg/mL, AG-30/5C 1 μM or Icatibant 20 μg/mL, representative traces.
For series [10] the following is noted: treatment of hereditary angioedema; cited from earlier work.
The subject of a further series is MRGPRX2 (human MC). As to conditions: cited from earlier work.
The subject of a further series is MRGPRX2. The conditions noted are these: LL-37 as agonist; cited from earlier work.
The conditions of series [11]: mice; cited from earlier work.

For `CC(C)[C@H]1CC[C@H](C(=O)N[C@H](Cc2ccccc2)C(=O)O)CC1` [nateglinide], the “Ca2+ mobilization via MRGPRX4” value in series [1] is reported as “causes an increase in Ca^2+ mobilization”. Further, the “β-arrestin-mediated gene expression via MRGPRX4 (Tango), in words” value in series [2] (AG-30/5C 10 μM, compound 48/80 30 μg/mL) is recorded as “induces β-arrestin-mediated gene expression”. For the same compound, in series [2], the “increase in β-arrestin-mediated gene expression via MRGPRX4” value was over 100 fold.
As for `Oc1ccc(/C=C/c2cc(O)cc(O)c2)cc1` [resveratrol], the “inhibition of constitutive MRGPRX2-mediated Tango” value in series [3] (NIH Clinical Collection library (NCC-1) screen) is listed as “inhibitor of constitutive MRGPRX2-mediated Tango”. For the same compound, in series [4] (resveratrol 100 μM, 5 min, Icatibant 20 μg/mL, 30 min), the “inhibition of Icatibant-induced degranulation, RBL-MRGPRX2” value was “significant (p≤ 0.05 and p≤ 0.001) inhibition”. Besides, the “inhibition of compound 48/80- and AG-30/5C-induced degranulation, RBL-MRGPRX2” value in series [4] (resveratrol 100 μM, 5 min, compound 48/80 1 μg/mL or AG-30/5C 1 μM, 30 min) was “significantly (p ≤0.05, 0.01 and 0.001) reduced degranulation”. For the same compound, in series [5] (Icatibant 20 μg/mL), the “inhibition of Icatibant-induced degranulation, LAD2” value was “significant (p≤ 0.05 and p≤ 0.001) inhibition”. The “inhibition of compound 48/80- and AG-30/5C-induced degranulation, LAD2” value in series [5] (compound 48/80 1 μg/mL or AG-30/5C 1 μM) was “significantly (p ≤0.05, 0.01 and 0.001) reduced degranulation”. Also, the “inhibition of IgE-mediated MC degranulation” value in series [6] was “activates sirtuin 1 (sirt1) to inhibit IgE-mediated MC degranulation”. Also, the “effect on AG-30/5C Tango response” value in [7] (AG-30/5C 10 μM overnight) is “no effect on Tango”. Further, in [7] (compound 48/80 3.0, 10 and 20 μg/mL overnight), the “inhibition of compound 48/80-induced β-arrestin gene expression (Tango)” value is “significant (p≤ 0.01 and p≤ 0.001) inhibition”.
Take Icatibant: the “β-arrestin-mediated gene expression (literature)” value in [3] (HTLA cells expressing MRGPRX2-Tango) is “does not activate β-arrestin-mediated gene expression”. Also, the “peak Ca2+ mobilization, high concentration” value in [8] is given as “induced Ca^2+ mobilization although the peak was much shorter than compound 48/80”. Moreover, the “effect of pertussis toxin on agonist-induced degranulation” value in series [4] (RBL-MRGPRX2, PTx 100 ng/mL, 16 h, agonist compound 48/80 1 μg/mL or AG-30/5C 1 μM (p ≤ 0.001), or Icatibant 20 μg/mL) was “completely blocked”. For the same compound, the “effect of pertussis toxin on agonist-induced Ca2+ mobilization” value in [9] was “completely blocked Icatibant-induced degranulation but not Ca^2+ mobilization”. Besides, the “injection site pseudo-allergic drug reaction” value in series [10] is given as “injection site pseudo-allergic drug reaction in nearly every patient”. The “MC degranulation via MRGPRX2 (literature)” value in the series on MRGPRX2 (human MC) was “promotes MC degranulation via MRPGRX2”.
Consider LL-37, for which, in the series with MRGPRX2, the “receptor phosphorylation, desensitization and internalization” value is “resistant to phosphorylation, desensitization and internalization”. Also, the vaccine adjuvant activity entry in [11] was “safe and effective vaccine adjuvant in mice”. The “activation of human MC via MRGPRX2 (literature)” value with MRGPRX2 (human MC) is “activate human MC”.
“human β-defensin 3: host defense peptide (GIINTLQKYYCRVRGGRCAVLSCLPKEEQIGKCSTRGRKCCRRKK; ends and bridges not checked; cysteine pairing not given here; UniProt P81534 23-67, looked up)”: in the series with MRGPRX2 (human MC), the “effect of PTx on MC degranulation and Ca2+ mobilization (literature)” value is “inhibits MC degranulation in response to host defense peptide, human β-defensin 3 without affecting Ca^2+ mobilization”.
